Here are results for nine molecules from ChEMBL document CHEMBL5032492, “Aminoalkoxycarbonyloxymethyl Ether Prodrugs with a pH-Triggered Release Mechanism: A Case Study Improving the Solubility, Bioavailability, and Efficacy of Antimalarial 4(1H)-Quinolones with Single Dose Cures” (J Med Chem, 2021).

The test system of data set [1] is Plasmodium falciparum. Description: Antimalarial activity against chloroquine and pyrimethamine resistant Plasmodium falciparum W2 infected in human erythrocytes assessed as reduction in parasite growth incubated for 48 hrs followed by addition of [3H]-hypoxanthine and measured after 24 hrs by Topcount liquid scintillation counting method. As to conditions: W2, Erythrocyte. The data set is classed as functional, organism-based.

The test system of data set [2] is Plasmodium falciparum. Description: Antimalarial activity against chloroquine, pyrimethamine, mefloquine and atovaquone- resistant Plasmodium falciparum TM90-C2B infected in human erythrocytes assessed as reduction in parasite growth incubated for 48 hrs followed by addition of [3H]-hypoxanthine and measured after 24 hrs by Topcount liquid scintillation counting method. Type of data set: functional, organism-based. As to conditions: Erythrocyte.

Data set [3] is described as follows: Apparent half life in BALB/c mouse at 50 mg/kg, po. The data set is classed as ADME, organism-based. As to conditions: in vivo, read-out: t1/2(app) (converted). The essentials:
(§1)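 Single oral dose in mice, formulated in 0.5% aqueous HEC; doses of 3, 10 or 50 mg/kg. The parent 4(1H)-quinolone was quantified in plasma over time after dosing, with a lower limit of quantification of 1 nM. PK parameters were derived from the plasma concentration profiles.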

Data set [4] in a line: Tmax in BALB/c mouse at 50 mg/kg, po. The data set is classed as ADME, organism-based. As to conditions: in vivo. The essentials: as §1
Data set [5] is described as follows: Cmax in BALB/c mouse at 50 mg/kg, po. Type of data set: ADME, organism-based. Details: route oral, dose 50 mg/kg. As to conditions: in vivo. The essentials:
as §1

The test system of data set [6] is Plasmodium berghei. Briefly: In vivo antimalarial activity against blood stage Plasmodium berghei transfected with GFP infected in BALB/c mouse assessed as supression of parasitemia at 50 mg/kg, po administered once daily starting from day 3 to 5 post infection and measured at day 6 by Giemsa staining based flow cytometric analysis relative to control. The data set is classed as functional. The essentials: (§2)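 Female BALB/c mice, 4–6 weeks old, five per group, were infected intraperitoneally with 2 × 10^6 P. berghei-GFP-infected red cells. Oral doses of 10 or 50 mg/kg in 0.5% aqueous HEC were given once daily on days 3–5 PI; prodrugs were suspended about 1 min before dosing. Parasitemia was measured by flow cytometry and Giemsa smears. Day-6 percent suppression was calculated versus untreated controls, with Welch-corrected t test.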

Data set [7] in a line: Solubility of the compound in 0.5% hydroxyethylcellulose.
Data set [8] has as its system Plasmodium berghei. Briefly: In vivo antimalarial activity against blood stage Plasmodium berghei transfected with GFP infected in BALB/c mouse assessed as supression of parasitemia at 10 mg/kg, po administered once daily starting from day 3 to 5 post infection and measured at day 6 by Giemsa staining based flow cytometric analysis relative to control. The data set is classed as functional. The essentials: as §2

Data set [9] in a line: Clearance in BALB/c mouse at 50 mg/kg, po. Type of data set: ADME, organism-based. As to conditions: in vivo. The gist of the method: as §1
A short description of data set [10]: Volume of distribution in BALB/c mouse at 50 mg/kg, po. Type of data set: ADME, organism-based. As to conditions: in vivo. The essentials:
as §1

Data set [11] is described as follows: AUC (0 to 24 hrs) in BALB/c mouse at 50 mg/kg, po. Details: time < 24 hr, route oral, dose 50 mg/kg. Type of data set: ADME, organism-based. As to conditions: in vivo. The gist of the method:
as §1

Data set [12] is described as follows: Toxicity in BALB/c mouse infected with blood stage Plasmodium berghei assessed as weight loss at up to at 50 mg/kg, po administered once daily starting from day 3 to 5 post infection and measured on day 6. The data set is classed as organism-based. As to conditions: in vivo. The gist of the method:
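P. berghei-infected BALB/c mice were dosed orally once daily on days 3–5 PI in 0.5% aqueous HEC, at doses up to 50 mg/kg. Body weight of treated animals was monitored for loss.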

Data set [13] can be described thus: Aqueous solubility of compound at pH 2.4. As to conditions: buffer.
A short description of data set [14]: Cmax in BALB/c mouse at 10 mg/kg, po. Details: route oral, dose 10 mg/kg. Type of data set: ADME, organism-based. As to conditions: in vivo. The gist of the method: as §1
Data set [15] concerns Plasmodium berghei. Description: In vivo antimalarial activity against blood stage Plasmodium berghei transfected with GFP infected in BALB/c mouse assessed as supression of parasitemia at 10 mg/kg, po administered as single dose on 3 days post infection and measured on day 6 by Giemsa staining based flow cytometric analysis relative to control. Type of data set: functional. The gist of the method:
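Female BALB/c mice, 4–6 weeks old, five per dose group, were infected intraperitoneally with 2 × 10^6 P. berghei-GFP-infected red cells. Each received one oral dose on day 3 PI in 0.5% aqueous HEC; doses ranged 0.01–10 mg/kg. Parasitemia was measured from tail blood by flow cytometry and Giemsa smears. Percent suppression on day 6 PI was calculated versus untreated infected controls, with Welch-corrected unpaired t test.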

Data set [16] can be described thus: AUC (0 to 24 hrs) in BALB/c mouse at 10 mg/kg, po. The data set is classed as ADME, organism-based. Further details: time < 24 hr, route oral, dose 10 mg/kg. As to conditions: in vivo. The gist of the method:
as §1

Data set [17] in a line: AUC (0 to 24 hrs) in BALB/c mouse at 3 mg/kg, po. The data set is classed as ADME, organism-based. Details: time < 24 hr, route oral, dose 3 mg/kg. As to conditions: in vivo. The essentials: as §1
A short description of data set [18]: Clearance in BALB/c mouse at 3 mg/kg, po. Type of data set: ADME, organism-based. As to conditions: in vivo. The gist of the method: as §1
Data set [19] in a line: Cmax in BALB/c mouse at 3 mg/kg, po. The data set is classed as ADME, organism-based. As to conditions: in vivo. Further details: route oral, dose 3 mg/kg. The essentials: as §1
Data set [20] in a line: Tmax in BALB/c mouse at 3 mg/kg, po. The data set is classed as ADME, organism-based. As to conditions: in vivo. The essentials: as §1
The nature of data set [21]: Apparent half life in BALB/c mouse at 10 mg/kg, po. The data set is classed as ADME, organism-based. As to conditions: in vivo, read-out: t1/2(app) (converted). The essentials:
as §1

A short description of data set [22]: Volume of distribution in BALB/c mouse at 10 mg/kg, po. The data set is classed as ADME, organism-based. As to conditions: in vivo. The gist of the method: as §1
A short description of data set [23]: Clearance in BALB/c mouse at 10 mg/kg, po. Type of data set: ADME, organism-based. As to conditions: in vivo. The essentials:
as §1

The nature of data set [24]: Volume of distribution in BALB/c mouse at 3 mg/kg, po. Type of data set: ADME, organism-based. As to conditions: in vivo. The essentials: as §1
Data set [25] in a line: Tmax in BALB/c mouse at 10 mg/kg, po. Type of data set: ADME, organism-based. As to conditions: in vivo. The gist of the method: as §1
Data set [26] in a line: Apparent half life in BALB/c mouse at 3 mg/kg, po. As to conditions: in vivo, read-out: t1/2(app) (converted). Type of data set: ADME, organism-based. The gist of the method: as §1

Each structure is given as a SMILES string. ≈ marks a conversion by molar mass, not a printed value. Calls of active or inactive are those of the source. No cut-off for these calls is given here.

For the molecule `COc1cc2nc(C)c(-c3ccccc3C)c(OC(=O)N3CCCC3)c2cc1Cl`, the EC50 was more than 2290 nM in the data set with Plasmodium falciparum [1] and more than 3550 nM in the data set on Plasmodium falciparum [2].
On to `CNCCOC(=O)OCOc1c(-c2ccc(C(F)(F)F)cc2)c(C)nc2cc(OC)c(Cl)cc12.Cl`, for which the half-life in [3] is 7.7 h. In data set [4], the Tmax was 4 h. Also, in data set [5], the Cmax is 12000 nM. Moreover, the Activity with Plasmodium berghei [6] was determined as 96%; with Plasmodium berghei [8], 75%. In data set [7], the solubility was more than 5600 µM. Also, in data set [9], the clearance came out at 11.6 mL/min/kg. The molecule also came in with a Vd in [10] of 7.8 L/kg. The AUC in data set [11] was 8031 µmol·min/L.
As for `CNCCCOC(=O)OCOc1c(-c2ccccc2C)c(C)nc2cc(OC)c(Cl)cc12.Cl`, the values for the Activity result (in data set [12]; with Plasmodium berghei [6]; with Plasmodium berghei [8]) were “Non-Toxic”, 72% and 52%, respectively. For the same molecule, the solubility in [13] is more than 100 µM; in [7], more than 20000 µM. For the same molecule, the figures for the EC50 in the data set on Plasmodium falciparum [1] and in the data set on Plasmodium falciparum [2] were 269 nM and 170 nM, respectively.
Regarding `CNCCCOC(=O)OCOc1c(-c2ccc(C(F)(F)F)cc2)c(C)nc2cc(OC)c(Cl)cc12.Cl`, the Activity result is “Non-Toxic” in data set [12], 96% in the data set on Plasmodium berghei [6] and 82% in the data set with Plasmodium berghei [8]. Moreover, the solubility in [13] was 600 µM; in [7], more than 5500 µM. The same molecule came in with a clearance in data set [9] of 7.8 mL/min/kg. Further, the AUC in data set [11] stood at 11664 µmol·min/L.
Turning to `COc1cc2[nH]c(C)c(-c3ccc(C(F)(F)F)cc3)c(=O)c2cc1Cl`, the results for the Activity result (in data set [12]; in the data set on Plasmodium berghei [6]; in the data set with Plasmodium berghei [8]) were “Non-Toxic”, 10% and 11%, respectively. Moreover, in data set [13], the solubility was less than 1 µM. The molecule further gave a clearance in [9] of 610 mL/min/kg. In data set [11], this molecule showed an AUC of 222 µmol·min/L.
As to `COc1cc2[nH]c(C)c(-c3ccccc3C)c(=O)c2cc1Cl`, the Activity result in data set [12] is “Non-Toxic”; in the data set on Plasmodium berghei [6], 28%; in the data set with Plasmodium berghei [8], 29%. Besides, the solubility in [13] was determined as 6.9 µM (≈ 2.17 µg/mL). Further, the figures for the concentration giving a half-maximal response (EC50) with Plasmodium falciparum [1] and in the data set with Plasmodium falciparum [2] were 21.9 nM and 38 nM, respectively.
Regarding `CNCCOC(=O)OCOc1c(-c2ccccc2C)c(C)nc2cc(OC)c(Cl)cc12.Cl`, the solubility in [13] is more than 100 µM; in data set [7], more than 21000 µM. Further, the Activity in the data set on Plasmodium berghei [6] is reported as 46%; with Plasmodium berghei [8], 71%. The EC50 with Plasmodium falciparum [1] is 219 nM; in the data set on Plasmodium falciparum [2], 107 nM.
Take `CCC(=O)Oc1c(-c2ccccc2C)c(C)nc2cc(OC)c(Cl)cc12`: the EC50 with Plasmodium falciparum [1] and with Plasmodium falciparum [2] was 63.1 nM each time.
As to `COc1cc2[nH]c(C)c(-c3ccc(Oc4ccc(OC(F)(F)F)cc4)cc3F)c(=O)c2cc1Cl`, the Cmax in data set [14] turned out to be 460 nM; in [19] it was 310 nM. Besides, the Activity in the data set with Plasmodium berghei [15] (time 3 day) is reported as less than 1%. In the data set on Plasmodium berghei [15] (time 3.0 day), the outcome was inactive. Further, the results for the AUC in data set [16] and in [17] were 580 µmol·min/L and 228 µmol·min/L, respectively. In addition, the values for the clearance in data set [18] and in data set [23] were 26.6 mL/min/kg and 34.9 mL/min/kg, respectively. Also, the values for the Tmax in data set [20] and in data set [25] were 4 h and 8 h, respectively. Besides, the half-life in data set [21] was 14.5 h; in data set [26], 8.5 h. Moreover, the Vd in [22] came out at 44 L/kg; in data set [24], 19.6 L/kg.
